Results as given in ChEMBL document CHEMBL2417516, “Metallo-β-lactamase inhibitory activity of 3-alkyloxy and 3-amino phthalic acid derivatives and their combination effect with carbapenem” (Bioorg Med Chem, 2013).
Values after ≈ are worked out from the molar mass of the structure shown. Active and inactive are the calls of the source. No cut-off for these calls is given here.

Columns and labels:
Metallo beta-lactamase = Metallo beta-lactamase (Pseudomonas aeruginosa, UniProt Q6TUJ4); assay: Inhibition of carbapenems-resistant Pseudomonas aeruginosa MSC15369 metallo-beta-lactamase IMP1 expressed in Escherichia coli DH5[alpha] using nitrocefin as substrate after 20 mins by spectrophotometry
Chain of Metallo beta-lactamase (Q6TUJ4 whole entry): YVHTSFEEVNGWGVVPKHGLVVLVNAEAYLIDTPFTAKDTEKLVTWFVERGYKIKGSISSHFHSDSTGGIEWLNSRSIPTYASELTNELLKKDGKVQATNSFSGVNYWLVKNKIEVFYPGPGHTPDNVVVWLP
How it was run: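 IMP-1 was expressed in E. coli DH5 with 0.5 mM IPTG induction for 3 h at room temperature, and the soluble enzyme was purified from cell extracts on Ni-NTA. Inhibitors were incubated with 1.0 nM IMP-1 for 20 min at room temperature, and IC50 values were determined.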

Pseudomonas aeruginosa [1] = assay: Antibacterial activity against mexAB-deleted Pseudomonas aeruginosa KG5002/pMS363 at 50 ug/ml by microbroth dilution method in presence of biapenem; assay type: functional, organism-based
Pseudomonas aeruginosa [2] = assay: Antibacterial activity against Pseudomonas aeruginosa PAO1 pMS363 at 50 ug/ml by microbroth dilution method in presence of biapenem; assay type: functional, organism-based
Pseudomonas aeruginosa [3] = assay: Antibacterial activity against mexAB-deleted Pseudomonas aeruginosa KG5002/pMS363 by microbroth dilution method; assay type: functional
How it was run: (§1)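 MIC determined by broth microdilution following CLSI guidance, with Mueller–Hinton II broth as the test medium.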

Pseudomonas aeruginosa [4] = assay: Antibacterial activity against Pseudomonas aeruginosa PAO1 pMS363 by microbroth dilution method; assay type: functional; how it was run: as §1
Pseudomonas aeruginosa [5] = assay: Antibacterial activity against Pseudomonas aeruginosa clinical isolates producing IMP-1 by microbroth dilution method in presence of meropenem; assay type: functional, organism-based
How it was run: (§2)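 Minimum inhibitory concentrations were determined by broth microdilution following CLSI guidance, with Mueller–Hinton II broth as the test medium.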

Pseudomonas aeruginosa [6] = assay: Antibacterial activity against Pseudomonas aeruginosa clinical isolates producing IMP-1 by microbroth dilution method in presence of ceftazidime; assay type: functional, organism-based; how it was run: as §2
Pseudomonas aeruginosa [7] = assay: Antibacterial activity against Pseudomonas aeruginosa clinical isolates producing IMP-1 by microbroth dilution method in presence of biapenem; assay type: functional, organism-based; how it was run: as §2

Compound	IC50 (Metallo beta-lactamase) [µM]	Activity (Pseudomonas aeruginosa [1])	Activity (Pseudomonas aeruginosa [2])	also measured
O=C(O)c1cccc(OCCO)c1C(=O)O	47.8	Active	Active	–
O=C(O)c1cccc(O)c1C(=O)O	> 300	–	–	–
O=C(O)c1cccc(OCCCc2ccccc2)c1C(=O)O	1.7	Active	inactive	–
O=C(O)c1cccc(N2CCC(CO)CC2)c1C(=O)O	2.6	Active	Active	–
O=C(O)c1cccc(N2CCCC(CO)C2)c1C(=O)O (stereo not given)	2.1	Active	Active	–
CCCCOc1cccc(C(=O)O)c1C(=O)O	5.1	–	–	–
O=C(O)c1cccc(N2CCCC2)c1C(=O)O	2.8	Active	Active	–
Nc1cccc(C(=O)O)c1C(=O)O	300	–	–	–
CCCCNc1cccc(C(=O)O)c1C(=O)O	13.1	–	–	–
O=C(O)c1cccc(OCCCO)c1C(=O)O	21.4	Active	Active	–
CN(C)c1cccc(C(=O)O)c1C(=O)O	94.5	Active	Active	–
C[C@@H](O)[C@H]1C(=O)N2C(C(=O)[O-])=C(SC3Cn4cnc[n+]4C3)[C@H](C)[C@H]12 (stereo not given in full) [BIAPENEM]	–	–	–	MIC (Pseudomonas aeruginosa [3]): 64 µg/mL (≈ 183 µM); MIC (Pseudomonas aeruginosa [4]): 64 µg/mL (≈ 183 µM)
COC1CCN(c2cccc(C(=O)O)c2C(=O)O)CC1	3.7	Active	Active	–
COc1cccc(C(=O)O)c1C(=O)O	142	–	–	–
O=C(O)c1cccc(N2CCC(CCO)CC2)c1C(=O)O	25.6	Active	Active	–
O=C(O)c1cccc(-c2ccc(O)cc2)c1C(=O)O	1.55	–	–	–
O=C(O)c1cccc(OCCCC2CCCCC2)c1C(=O)O	2	–	inactive	–
O=C(O)CCCCOc1cccc(C(=O)O)c1C(=O)O	18.8	–	Active	–
O=C(O)c1cccc(N2CCCCC2)c1C(=O)O	10.8	Active	Active	–
O=C(O)c1cccc(N2CCCC(O)C2)c1C(=O)O (stereo not given)	2.7	Active	Active	–
O=C(O)c1cccc(N2CCC(O)(c3ccccc3)CC2)c1C(=O)O	2.3	Active	Active	–
O=C(O)c1cccc(OCc2ccccc2)c1C(=O)O	7.4	–	–	–
O=C(O)c1cccc(N2CCC(O)CC2)c1C(=O)O	2.7	Active	Active	Activity (Pseudomonas aeruginosa [5]): Dose-dependent effect; Activity (Pseudomonas aeruginosa [6]): Dose-dependent effect; Activity (Pseudomonas aeruginosa [7]): Dose-dependent effect
